From article PMC5992689 (Molecular Therapy. Nucleic Acids, 2018)

Experiments:
KT-5 cells (astrocytes) = experiment: Phage display panning; assay type: binding; conditions: 48 of the 58 phage plaques, astrocytes (KT-5)
Outline: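 A CX7C M13 library in Tris-buffered saline (pH 7.5) was given via tail vein to C57BL/6 mice. After 5 min, blood was removed transcardially, and spinal cords were homogenised in DMEM with protease inhibitor. Phage were titrated as plaques in E. coli ER2738, amplified and re-injected for three rounds. Three 5-min in vitro panning cycles on KT-5 cells followed, and pIII inserts of 50–58 phages were sequenced.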

[1] = tested on: primary cultured astrocytes; experiment: Binding of FITC-labeled peptides to cultured astrocytes; assay type: cell-based, C57BL/6 mice; conditions: FITC-labeled peptide 1 μg/mL, 24 hr, GFAP immunostaining
Outline: (§1)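 Cells were exposed to FITC-labelled peptide at 1 μg/mL in culture medium for 24 hr, fixed in 4% PFA and immunostained for MAP2 (NSC-34, maintained in DMEM/F12 with 10% FCS), GFAP (primary astrocytes) or Iba1 (primary microglia). Primary cultures came from C57BL/6 pups 1–2 days postpartum. FITC-positive marker cells were counted by confocal microscopy in six independent wells and averaged as a percentage; experiments were run in triplicate.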

[2] = tested on: primary cultured microglia; experiment: Binding of FITC-labeled peptides to cultured microglia; assay type: cell-based, C57BL/6 mice; conditions: FITC-labeled peptide 1 μg/mL, 24 hr; for FITC labeling of primary cultured microglia (in words): Iba1 immunostaining; for percentage of FITC-positive microglia in all Iba1-positive cells: n = 6 wells
Outline: as §1

NSC-34 cells (neuron) = experiment: Binding of FITC-labeled peptides to neuronal cells; assay type: cell-based; conditions: FITC-labeled peptide 1 μg/mL, 24 hr, MAP2 immunostaining
Outline: as §1

[3] = tested on: CD86 (M1)-positive primary microglia; experiment: CD86 immunocytochemistry of peptide-labeled microglia; assay type: cell-based, C57BL/6 mice; conditions: FITC-labeled peptide 1 μg/mL, 24 hr; n = 6 wells
Outline: (§2)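 Primary C57BL/6 microglia were isolated from 14-day mixed glial culture and incubated 24 hr with FITC-peptide at 1 μg/mL. They were then fixed in 4% PFA and immunostained for CD86 (M1) or CD206 (M2) with Alexa Fluor 555 secondaries. Marker-positive cells were counted by confocal microscopy as a percentage of FITC-positive microglia across six independent wells, with >1,000 cells in total and triplicate experiments.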

[4] = tested on: CD206 (M2)-positive primary microglia; experiment: CD206 immunocytochemistry of peptide-labeled microglia; assay type: cell-based, C57BL/6 mice; conditions: FITC-labeled peptide 1 μg/mL, 24 hr; n = 6 wells
Outline: as §2

[5] = tested on: spinal cord astrocytes (GFAP) and microglia (Iba1); assay type: in vivo, C57BL/6 mice; conditions: 3 μg FITC-labeled peptide, intrathecal, 3 hr; MG1 compared with MG2

| Substance | frequency of phage plaques (KT-5 cells (astrocytes)) | FITC labeling of primary cultured astrocytes (in words) [1] | FITC labeling of primary cultured microglia (in words) [2] | FITC labeling of NSC-34 cells (in words) (NSC-34 cells (neuron)) | percentage of FITC-positive microglia in all Iba1-positive cells [2] | percentage of CD86-positive cells in the microglia labeled with the peptide [3] | percentage of CD206-positive cells in the microglia labeled with the peptide [4] | accumulation of peptide in the spinal cord tissues [5] |
| --- | --- | --- | --- | --- | --- | --- | --- | --- |
| C-LNSSQPS-C [AS1] | 83% | only observed in astrocytes | not with MAP2 staining in neurons or Iba1 staining in microglia | not with MAP2 staining in neurons or Iba1 staining in microglia | – | – | – | – |
| C-HHSSSAR-C [MG1] | – | not observed | mainly present in Iba1-positive microglia | not observed | approximately 60% | 40% | 26% | greater accumulation of MG1 peptides than of MG2 peptides |
| C-NTGSPYE-C [MG2] | – | not in the NSC-34 cells or astrocytes | observed only in the primary cultured microglia | not in the NSC-34 cells or astrocytes | approximately 40% | 27% | 47% | – |
